Screening results (PubChem BioAssay)
This is a sample that favours compounds with a hit; in the whole collection about 3.7% have one here.
Kir21 block – inhibitors of mouse Kir2.1 inward-rectifier potassium channel; HEK293-Kir2.1, FluxOR thallium flux fluorescence; active compounds read low; B-score at 10 µM; 310,000 compounds, 0.85% hits; AID 1672;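 active means fluorescence ratio B-score at or below minus 3 SD of library scores, with starting-brightness B-score within 2 SD, cut at about -4.2 in these data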;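 further: channel flux triggered by added potassium and thallium sulfate stimulus; B-score of peak minus minimum fluorescence over baseline after thallium stimulus; more negative B-score means stronger Kir2.1 block with less thallium influx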
KCNQ1 pot – human KCNQ1 channel potentiation or activation. P51787. B-score at 10 µM. 310,000 compounds, 0.35% hits. CHO-K1 KCNQ1, thallium flux FluxOR fluorescence; active compounds read high;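 active means fluorescence ratio B-score, a plate-corrected score, at least three library SD, with initial intensity B-score within 5 SD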
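Assay system: CHO-K1 cells stably expressing KCNQ1; Medium: assay buffer with matched DMSO; Also added: K+/Tl+ depolarizing stimulus; Dosing: single dose; Timing: dye 90 min, compound 20 min, room temperature; Measured by: kinetic FluxOR thallium fluorescence, 10-s 1-Hz baseline, 110-s post-stimulus read; Read-out: peak-minus-minimum fluorescence over initial fluorescence, negative-control normalized, B-scored.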
KCNK9 inh – inhibitors of human KCNK9 two-pore domain potassium channel | 310,000 compounds, 1.2% hits | HEK293 KCNK9, FluxOR thallium flux fluorescence; active compounds read low | B-score at 10 µM | Q9NPC2;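 active means ratio B-score over 3 SD below the library mean, with starting fluorescence within 5 SD of its mean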;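 further: negative B-score means less thallium flux so channel inhibition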
KCNK3 block – human KCNK3 channel inhibition, primary screen. O14649. CHO-KCNK3 thallium flux, FluxOR fluorescence; active compounds read low. B-score at 10 µM. 340,000 compounds, 0.84% hits. AID 602410;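 active means B-score under library mean minus 4 SD, starting fluorescence ratio at most library mean plus 5 SD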;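 further: more negative B-score means stronger inhibition of thallium flux through KCNK3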
KCNQ1 inh – blocks the human KCNQ1 potassium channel. P51787. CHO-K1 KCNQ1, FluxOR thallium flux fluorescence; active compounds read high. B-score at 10 µM. 310,000 compounds, 1.3% hits. AID 2642;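 active means compounds whose thallium flux B-score, printed positive for inhibition, exceeds three library SD while starting fluorescence stays within three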;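 further: channel opened by potassium depolarization with thallium stimulus after 20 min compound exposure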
hERG rescue – compounds protecting human hERG from proarrhythmic drug block | CHO-hERG, FluxOR thallium flux, dofetilide IC70 present | 310,000 compounds, 0.51% hits | activation (rescue from dofetilide block), less the hit threshold, % at 10 µM | Q12809;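 active means activation above the mean of controls blocked by dofetilide plus 5 SD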;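 further: thallium influx through hERG after potassium depolarization seen as dye fluorescence rise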
KCNQ1 inh valid – confirmation of human KCNQ1 potassium channel inhibitors | shares compounds with KCNQ1 inh | KCNQ1 cell line, FluxOR thallium flux fluorescence | inhibition, % at 10 µM | 1,600 compounds, 93% hits;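 active means primary screen active, with duplicate mean exceeding buffer control mean plus 3 SD of buffer wells, cut at about 28% in these data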;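 further: 0% = buffer control ratio and 100% = XE991 inhibitor control ratio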
CHO KCNQ1 ctr – activity in parental CHO cells lacking KCNQ1. 1,600 compounds, 21% hits. fluorescence ratio (Tl flux) at 10 µM. shares compounds with KCNQ1 inh. parental CHO-K1, FluxOR thallium flux fluorescence ratio; active compounds read low; zero means no signal rise above baseline;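 active means mean of duplicate thallium-flux fluorescence ratios in parental host cells more than 5 SD below the buffer control mean, cut at about 0.38 in these data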;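 further: ratio is peak minus minimum fluorescence divided by baseline fluorescence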
KCNQ1 ephys val – human KCNQ1 inhibition validated by electrophysiology; shares compounds with KCNQ1 inh; KCNQ1-CHO cells, automated patch clamp current; calls only at 10 µM; 490 compounds, 20% hits;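 active means KCNQ1 current drop exceeding 3 SD of negative control wells, seen in both duplicate runs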;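 further: steady state current during a 2 s step from -80 to +40 mV; negative values mean current inhibition and positive values mean potentiation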
KCNQ2 inh – selectivity of KCNQ1 inhibitors: inhibition of rat KCNQ2 channel; shares compounds with KCNQ1 inh; KCNQ2 cells, FluxOR thallium flux fluorescence; inhibition, % at 10 µM; 1,600 compounds, 71% hits; AID 651746;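 active means mean percent inhibition of the KCNQ2 thallium signal more than 5 SD above the buffer-only control wells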;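 further: KCNQ2 expressed in CHO cells; 0% = buffer control wells and 100% = XE-991 inhibitor control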
Target sequence (O88943 whole entry, looked up): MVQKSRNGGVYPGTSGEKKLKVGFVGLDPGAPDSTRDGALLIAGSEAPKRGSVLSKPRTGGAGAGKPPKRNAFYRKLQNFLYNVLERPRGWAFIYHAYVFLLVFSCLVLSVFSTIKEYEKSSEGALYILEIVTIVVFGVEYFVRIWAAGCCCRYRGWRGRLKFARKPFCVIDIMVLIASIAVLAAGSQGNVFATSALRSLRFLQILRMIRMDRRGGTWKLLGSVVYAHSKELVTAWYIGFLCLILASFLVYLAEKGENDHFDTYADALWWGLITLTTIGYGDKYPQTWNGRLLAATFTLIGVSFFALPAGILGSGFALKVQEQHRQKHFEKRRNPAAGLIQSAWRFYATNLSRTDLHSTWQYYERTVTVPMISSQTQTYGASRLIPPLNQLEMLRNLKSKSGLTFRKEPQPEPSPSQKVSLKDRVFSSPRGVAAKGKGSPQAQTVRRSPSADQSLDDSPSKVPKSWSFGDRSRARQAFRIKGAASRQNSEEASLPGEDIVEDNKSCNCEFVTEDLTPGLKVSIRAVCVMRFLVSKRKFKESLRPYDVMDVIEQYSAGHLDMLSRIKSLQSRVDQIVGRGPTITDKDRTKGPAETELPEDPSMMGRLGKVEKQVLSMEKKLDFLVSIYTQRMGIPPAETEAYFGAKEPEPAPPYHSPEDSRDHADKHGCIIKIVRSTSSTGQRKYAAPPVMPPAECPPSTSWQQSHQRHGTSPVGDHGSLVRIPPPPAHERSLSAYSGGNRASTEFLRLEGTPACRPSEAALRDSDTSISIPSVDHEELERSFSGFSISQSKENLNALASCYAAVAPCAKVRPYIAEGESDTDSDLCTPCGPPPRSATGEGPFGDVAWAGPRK
KCNQ1 KCNE1 spec – KCNQ1 inhibitor that also blocks human KCNQ1/KCNE1 channel | 1,600 compounds, 77% hits | shares compounds with KCNQ1 inh | inhibition, % at 10 µM | KCNQ1/KCNE1 cells, FluxOR thallium flux fluorescence;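 active means mean percent inhibition of duplicate wells above the buffer-only control mean plus 3 SD of those controls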;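 further: 0% = buffer only wells and 100% = XE-991 inhibitor control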
An asterisk follows results filed as active; i = inactive; / = no result given; + = active, no number.

SMILES	Kir21 block	KCNQ1 pot	KCNK9 inh	KCNK3 block	KCNQ1 inh	hERG rescue	KCNQ1 inh valid	CHO KCNQ1 ctr	KCNQ2 inh	KCNQ1 KCNE1 spec	others
COc1ccc(CN=Cc2[nH]c3ccc(Br)c(Cl)c3c2O)cc1	-3.5	i	i	i	7*	-17	116*	0.37*	111%*	92%*
Cc1cc(S(=O)(=O)NCCC2=CCCCC2)ccc1Br	0.03	i	i	i	7*	-11	0	0.45	68%*	82%*
O=C1c2ccsc2SCCN1Cc1c(Cl)cccc1Cl	-2.2	i	i	i	8*	-12	69*	0.42	79%*	86%*
Cc1ccc(-c2csc(=Nc3cccnc3)n2CCCn2ccnc2)cc1C	-4.5*	i	i	i	12*	-17	42*	0.45	80%*	i
COC(=O)c1cccc(NC(=S)Nc2ccc(Cl)c(Cl)c2)c1	0.07	i	i	i	8*	-22	168*	0.5	i	i	KCNQ1 ephys val=i
Cc1cc(C)c(S(=O)(=O)NCC(=O)NCc2ccccn2)c(C)c1	1.1	i	i	i	i	0	/	/	/	/
COc1ccc2[nH]c(=O)c(CN(CCN3CCCC3)C(=O)Nc3ccccc3Cl)cc2c1	1.1	i	i	i	i	-13	/	/	/	/
Cc1cc(N2CCCC2=O)cc(C)c1S(=O)(=O)NCCOc1ccc(C(C)(C)C)cc1	-0.35	i	i	i	10*	-18	138*	0.43	112%*	141%*	KCNQ1 ephys val=i
O=[N+]([O-])c1c(Nc2cccc(O)c2)cc(Cl)c2nonc12	-7.4*	i	-8*	i	24*	-33	166*	0.29*	129%*	+
COCCn1c(N)c(Sc2ccccc2[N+](=O)[O-])c(=O)[nH]c1=O	-0.06	i	i	i	i	-12	/	/	/	/
Cc1cc(C)cc(C(=O)NC(CC(N)=O)c2ccc(NC3CCCC3)c([N+](=O)[O-])c2)c1 (stereo unspecified)	-0.46	i	i	i	i	-7	/	/	/	/
Cc1ccc(S(=O)(=O)Nc2ccccc2N=Cc2ccc([N+](=O)[O-])cc2[N+](=O)[O-])cc1	/	/	/	i	/	/	/	/	/	/
CCC(=O)c1ccc(OC)c(OC)c1OCc1ccccc1	/	/	/	i	/	/	/	/	/	/
CC(=O)Nc1ccc(S(=O)(=O)N2CCc3cc4c(cc3C2)OCCCO4)cc1	0.06	i	i	i	i	-3	/	/	/	/
Cn1c(CCN2CCCCC2)nc2cc(NS(=O)(=O)c3ccc(Cl)cc3)ccc21	-2.7	i	i	i	8*	-19	0	0.56	i	58%*
C=CCNC(=O)c1ccc(OC)cc1	1.3	i	i	i	i	-7	/	/	/	/
O=C1CN(C(=O)COC(=O)CCc2ccccc2O)c2ccccc2N1	/	/	/	i	/	/	/	/	/	/
COc1ccc(-c2csc3ncnc(N4CCN(c5cccc(C)c5C)CC4)c23)cc1	-0.67	i	i	i	7*	-15	94*	0.43	68%*	148%*	KCNQ1 ephys val=i
Cn1nc(C(C)(C)C)cc1C(=O)NCc1cc(F)cc2c1OCOC2	0.7	i	i	i	7*	-25	94*	0.45	82%*	34%*	KCNQ1 ephys val=+
Cc1ccc(S(=O)(=O)c2cc3c(=O)n4ccccc4nc3n(CCc3ccccc3)c2=N)cc1	0.51	i	i	i	6*	-6	100*	0.36*	118%*	140%*
CSCc1cc(N(C)c2ccccc2)nc(-c2ccccc2)n1	-1.1	i	i	i	7*	-6	91*	0.44	91%*	98%*	KCNQ1 ephys val=i
Cc1ccc(S(=O)(=O)N2CCC(Oc3cccc(C(F)(F)F)c3)CC2)cc1	-0.07	i	i	i	i	-8	/	/	/	/
O=C(c1cc(COc2cccc3cnccc23)on1)N1CCC(c2ccccc2Cl)C1 (stereo unspecified)	-0.7	i	i	i	i	-9	/	/	/	/
O=C(NCC(c1ccco1)N1CCc2ccccc2C1)c1ccc(Cl)cc1 (stereo unspecified)	-0.33	i	i	i	i	-12	/	/	/	/
O=C(CCCc1c[nH]c2ccccc12)NCC1COc2ccccc2O1 (stereo unspecified)	0	i	i	i	10*	-9	62*	0.44	74%*	78%*
SMILES	Kir21 block	KCNQ1 pot	KCNK9 inh	KCNK3 block	KCNQ1 inh	hERG rescue	KCNQ1 inh valid	CHO KCNQ1 ctr	KCNQ2 inh	KCNQ1 KCNE1 spec	others
Cc1cccc(-c2noc(CN(C)S(=O)(=O)c3cc(Cl)ccc3Cl)n2)c1	-0.46	i	-8*	i	8*	-7	+	0.35*	i	i
O=C(Nc1ccncc1)Nc1ccc(Cl)cc1	0.37	i	i	i	7*	-16	28*	0.54	i	i
COc1ccccc1NS(=O)(=O)c1ccc(C(=O)N2CCN(c3ccccn3)CC2)cc1	/	/	/	i	/	/	/	/	/	/
COc1ccc(OCC(=O)Nc2nccs2)cc1	0.12	i	i	i	7*	-17	0	0.49	i	i
CCc1ccc(N(CC(=O)Nc2nc3ccc(C)cc3s2)S(=O)(=O)c2c(C)noc2C)cc1	0.03	i	i	i	9*	-5	71*	0.42	73%*	138%*
Nc1ncc(S(=O)(=O)c2ccc([N+](=O)[O-])cc2)s1	/	/	/	i	/	/	/	/	/	/
COCc1c(C(=O)OCC(=O)c2c(N)n(CC(C)C)c(=O)n(C)c2=O)oc2ccccc12	0.02	i	i	i	i	-5	/	/	/	/
C/C(=N\N)c1c(-c2ccccc2)c2cc(C)ccc2[nH]c1=O	0.14	i	i	i	i	-14	/	/	/	/
COC(=O)CSc1nc2c(c(-c3ccc(C)o3)c1C#N)CCCC2	0.01	i	i	i	i	-3	/	/	/	/
Clc1cc(Cl)c(OCCCCn2cncn2)c(Cl)c1	0.6	i	i	i	i	-3	/	/	/	/
